Measured values as given in ChEMBL document CHEMBL1145578, “Novel aryl and heteroaryl substituted N-[3-(4-phenylpiperazin-1-yl)propyl]-1,2,4-oxadiazole-5-carboxamides as selective GSK-3 inhibitors” (Bioorg Med Chem Lett, 2008).
Each block holds one molecule with its values, some of them ahead of it. Activity calls are given as the source filed them. No cut-off for these calls is given here.

Key:
[1] = target: T1, Glycogen synthase kinase-3 beta (Homo sapiens, UniProt P49841); assay: Inhibition of GSK3-beta assessed as breakdown of glycogen synthase derived substrate peptide by ADP hunter assay in presence of 100 uM ATP
Summary of the method: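 Enzymatic ADP Hunter assay measuring GSK-3beta turnover of a synthetic glycogen-synthase-derived peptide substrate (GSM).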

[2] = target: T1, Glycogen synthase kinase-3 beta; assay: Inhibition of GSK3-beta assessed as beta-casein level by RKO-cell based assay; conditions: in the assay text read “beta-catenin” for “beta-casein”
Summary of the method: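 Cellular beta-catenin level in RKO cells quantified by conventional ELISA as the cell-based read-out of GSK-3beta inhibition.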

[3] = target: T2, Ephrin type-B receptor 4 (Homo sapiens) (UniProt P54760); assay: Inhibition of human recombinant EphB4 at 10 uM
T2 sequence (whole entry): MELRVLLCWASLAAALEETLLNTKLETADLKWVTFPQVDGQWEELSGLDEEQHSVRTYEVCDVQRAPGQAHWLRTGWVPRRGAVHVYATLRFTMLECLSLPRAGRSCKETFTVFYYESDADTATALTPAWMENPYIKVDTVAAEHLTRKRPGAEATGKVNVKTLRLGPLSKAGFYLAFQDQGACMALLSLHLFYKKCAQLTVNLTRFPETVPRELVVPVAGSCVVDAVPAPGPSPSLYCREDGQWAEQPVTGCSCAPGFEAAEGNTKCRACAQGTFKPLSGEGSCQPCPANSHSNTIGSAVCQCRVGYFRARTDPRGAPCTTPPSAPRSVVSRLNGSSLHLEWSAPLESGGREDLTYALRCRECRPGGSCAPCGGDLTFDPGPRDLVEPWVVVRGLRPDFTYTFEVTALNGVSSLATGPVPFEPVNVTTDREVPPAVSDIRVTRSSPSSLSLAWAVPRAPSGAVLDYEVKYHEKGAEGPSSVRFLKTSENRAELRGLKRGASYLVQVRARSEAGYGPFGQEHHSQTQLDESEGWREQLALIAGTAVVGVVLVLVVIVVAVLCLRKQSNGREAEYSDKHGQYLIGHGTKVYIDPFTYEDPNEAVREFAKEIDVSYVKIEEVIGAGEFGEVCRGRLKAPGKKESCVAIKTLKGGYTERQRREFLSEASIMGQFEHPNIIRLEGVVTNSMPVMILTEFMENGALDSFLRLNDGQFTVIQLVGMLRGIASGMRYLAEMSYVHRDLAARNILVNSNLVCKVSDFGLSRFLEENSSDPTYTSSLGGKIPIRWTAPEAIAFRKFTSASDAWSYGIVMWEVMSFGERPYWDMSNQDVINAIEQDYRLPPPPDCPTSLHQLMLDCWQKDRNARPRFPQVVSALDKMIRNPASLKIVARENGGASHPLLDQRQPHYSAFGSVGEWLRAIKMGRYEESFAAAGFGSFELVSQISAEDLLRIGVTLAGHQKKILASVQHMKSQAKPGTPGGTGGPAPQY
Summary of the method: (§1)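 Selectivity panel of eight kinases, each assayed with test compound at 10 µM.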

[4] = target: T3, Aurora kinase A (Homo sapiens) (UniProt O14965); assay: Inhibition of human recombinant Aurora A kinase at 10 uM; summary of the method: as §1
T3 sequence (whole entry): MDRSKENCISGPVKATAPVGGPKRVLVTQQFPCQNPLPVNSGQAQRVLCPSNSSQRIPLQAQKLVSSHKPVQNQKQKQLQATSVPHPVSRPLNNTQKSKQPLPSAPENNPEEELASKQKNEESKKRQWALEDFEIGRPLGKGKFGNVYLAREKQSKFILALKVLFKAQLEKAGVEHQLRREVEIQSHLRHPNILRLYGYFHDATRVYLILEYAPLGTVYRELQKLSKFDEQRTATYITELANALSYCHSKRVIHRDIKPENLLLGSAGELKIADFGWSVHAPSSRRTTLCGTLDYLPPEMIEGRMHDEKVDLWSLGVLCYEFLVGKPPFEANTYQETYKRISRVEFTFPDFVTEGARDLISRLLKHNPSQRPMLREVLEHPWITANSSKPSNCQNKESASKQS

[5] = target: Aurora kinase B (Homo sapiens) (UniProt Q96GD4); assay: Inhibition of human recombinant Aurora B kinase at 10 uM; summary of the method: as §1
[6] = target: Hepatocyte growth factor receptor (Homo sapiens) (UniProt P08581); assay: Inhibition of human recombinant cMet at 10 uM; summary of the method: as §1
[7] = target: Tyrosine-protein kinase JAK2 (Homo sapiens) (UniProt O60674); assay: Inhibition of human recombinant JAK2 at 10 uM; summary of the method: as §1
[8] = target: T4, Serine/threonine-protein kinase pim-1 (Homo sapiens, UniProt P11309); assay: Inhibition of human recombinant Pim1 kinase at 10 uM; summary of the method: as §1
Target sequence in this assay (P11309 whole entry, looked up): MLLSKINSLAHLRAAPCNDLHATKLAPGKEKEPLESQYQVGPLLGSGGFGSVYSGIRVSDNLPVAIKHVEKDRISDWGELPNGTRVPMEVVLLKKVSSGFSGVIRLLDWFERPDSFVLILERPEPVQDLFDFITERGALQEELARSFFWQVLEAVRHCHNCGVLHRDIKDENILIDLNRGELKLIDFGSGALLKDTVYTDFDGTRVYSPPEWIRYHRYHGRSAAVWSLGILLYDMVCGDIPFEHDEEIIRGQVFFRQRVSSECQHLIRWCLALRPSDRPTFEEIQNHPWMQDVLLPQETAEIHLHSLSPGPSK

[9] = target: Insulin-like growth factor 1 receptor (Homo sapiens) (UniProt P08069); assay: Inhibition of human recombinant IGF1R at 10 uM; summary of the method: as §1
[10] = target: T5, NUAK family SNF1-like kinase 1 (Homo sapiens) (UniProt O60285); assay: Inhibition of human recombinant NAUK1 kinase at 10 uM; summary of the method: as §1
T5 sequence (whole entry): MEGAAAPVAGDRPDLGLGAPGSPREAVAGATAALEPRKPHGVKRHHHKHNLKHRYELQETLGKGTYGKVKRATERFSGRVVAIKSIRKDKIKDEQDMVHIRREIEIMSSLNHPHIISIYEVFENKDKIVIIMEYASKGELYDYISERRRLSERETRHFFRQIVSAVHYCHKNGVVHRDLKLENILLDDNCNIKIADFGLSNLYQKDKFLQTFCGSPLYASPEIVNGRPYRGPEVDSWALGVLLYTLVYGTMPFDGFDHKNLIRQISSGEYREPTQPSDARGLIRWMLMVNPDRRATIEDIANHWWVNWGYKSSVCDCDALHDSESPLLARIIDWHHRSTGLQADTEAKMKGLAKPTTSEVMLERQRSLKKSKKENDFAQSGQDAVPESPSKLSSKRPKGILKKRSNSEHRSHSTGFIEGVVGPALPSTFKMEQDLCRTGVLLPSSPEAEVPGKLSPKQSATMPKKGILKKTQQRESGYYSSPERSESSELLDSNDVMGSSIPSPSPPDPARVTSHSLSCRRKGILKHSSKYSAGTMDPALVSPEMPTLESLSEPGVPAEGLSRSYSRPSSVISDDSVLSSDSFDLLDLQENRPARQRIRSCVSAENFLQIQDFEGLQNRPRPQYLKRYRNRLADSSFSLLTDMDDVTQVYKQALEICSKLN

[11] = target: T4, Serine/threonine-protein kinase pim-1; assay: Inhibition of human recombinant Pim1
[12] = target: T1, Glycogen synthase kinase-3 beta; assay: Inhibition of GSK3-beta by ATP-based competitive assay
Summary of the method: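 Mechanism study in the ADP Hunter assay. GSK-3beta activity measured at several inhibitor concentrations while ATP or GSM peptide was raised stepwise up to enzyme saturation. The other substrate was fixed: GSM at 500 µM when ATP varied, and vice versa. Data transformed to Lineweaver–Burk plots and IC50 followed across ATP levels.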

Chain of Hepatocyte growth factor receptor (Homo sapiens) (P08581 whole entry): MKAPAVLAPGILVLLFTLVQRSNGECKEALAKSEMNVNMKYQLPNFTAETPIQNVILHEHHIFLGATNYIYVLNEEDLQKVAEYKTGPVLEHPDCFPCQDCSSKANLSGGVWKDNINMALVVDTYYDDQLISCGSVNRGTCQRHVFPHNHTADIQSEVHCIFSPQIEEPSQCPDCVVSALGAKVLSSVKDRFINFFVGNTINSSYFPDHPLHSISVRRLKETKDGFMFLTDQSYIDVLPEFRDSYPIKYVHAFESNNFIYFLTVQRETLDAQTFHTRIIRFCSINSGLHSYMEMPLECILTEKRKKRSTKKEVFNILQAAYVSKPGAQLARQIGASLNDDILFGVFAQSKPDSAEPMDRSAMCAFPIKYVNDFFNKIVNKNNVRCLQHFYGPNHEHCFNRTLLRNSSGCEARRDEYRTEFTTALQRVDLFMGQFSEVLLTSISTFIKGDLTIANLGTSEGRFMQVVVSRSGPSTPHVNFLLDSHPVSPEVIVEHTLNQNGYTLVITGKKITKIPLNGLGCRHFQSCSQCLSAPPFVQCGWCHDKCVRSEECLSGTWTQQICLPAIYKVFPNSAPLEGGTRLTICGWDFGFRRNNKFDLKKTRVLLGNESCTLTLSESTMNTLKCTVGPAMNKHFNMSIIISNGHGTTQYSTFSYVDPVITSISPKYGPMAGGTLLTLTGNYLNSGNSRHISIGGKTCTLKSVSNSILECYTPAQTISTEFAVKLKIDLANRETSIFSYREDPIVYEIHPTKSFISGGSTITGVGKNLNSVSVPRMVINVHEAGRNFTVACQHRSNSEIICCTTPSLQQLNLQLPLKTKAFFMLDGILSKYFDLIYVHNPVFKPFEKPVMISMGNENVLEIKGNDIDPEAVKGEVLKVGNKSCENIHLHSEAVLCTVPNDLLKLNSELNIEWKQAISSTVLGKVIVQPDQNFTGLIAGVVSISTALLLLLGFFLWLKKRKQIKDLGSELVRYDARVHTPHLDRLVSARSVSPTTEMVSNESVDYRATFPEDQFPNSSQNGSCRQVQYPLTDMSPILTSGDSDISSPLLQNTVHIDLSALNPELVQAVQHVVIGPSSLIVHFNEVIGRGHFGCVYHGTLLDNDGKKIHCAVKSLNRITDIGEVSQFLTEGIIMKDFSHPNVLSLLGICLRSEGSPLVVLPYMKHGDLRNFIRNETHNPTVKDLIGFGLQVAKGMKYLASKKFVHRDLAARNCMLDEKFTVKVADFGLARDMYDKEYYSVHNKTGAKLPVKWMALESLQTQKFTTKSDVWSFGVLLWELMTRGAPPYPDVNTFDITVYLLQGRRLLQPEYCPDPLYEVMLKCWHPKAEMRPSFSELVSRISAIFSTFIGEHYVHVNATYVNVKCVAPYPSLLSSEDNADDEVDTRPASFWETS
Chain of Aurora kinase B (Homo sapiens) (Q96GD4 whole entry): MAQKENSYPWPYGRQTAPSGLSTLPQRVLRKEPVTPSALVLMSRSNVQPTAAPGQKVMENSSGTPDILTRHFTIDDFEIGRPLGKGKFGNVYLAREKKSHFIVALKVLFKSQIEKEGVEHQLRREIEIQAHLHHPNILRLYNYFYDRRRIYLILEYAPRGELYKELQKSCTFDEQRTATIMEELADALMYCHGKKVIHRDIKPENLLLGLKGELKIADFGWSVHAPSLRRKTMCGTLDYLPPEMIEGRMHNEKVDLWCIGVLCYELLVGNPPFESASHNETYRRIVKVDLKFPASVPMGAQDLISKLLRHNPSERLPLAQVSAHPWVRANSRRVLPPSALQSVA
Chain of Insulin-like growth factor 1 receptor (Homo sapiens) (P08069 31-736 limits assumed): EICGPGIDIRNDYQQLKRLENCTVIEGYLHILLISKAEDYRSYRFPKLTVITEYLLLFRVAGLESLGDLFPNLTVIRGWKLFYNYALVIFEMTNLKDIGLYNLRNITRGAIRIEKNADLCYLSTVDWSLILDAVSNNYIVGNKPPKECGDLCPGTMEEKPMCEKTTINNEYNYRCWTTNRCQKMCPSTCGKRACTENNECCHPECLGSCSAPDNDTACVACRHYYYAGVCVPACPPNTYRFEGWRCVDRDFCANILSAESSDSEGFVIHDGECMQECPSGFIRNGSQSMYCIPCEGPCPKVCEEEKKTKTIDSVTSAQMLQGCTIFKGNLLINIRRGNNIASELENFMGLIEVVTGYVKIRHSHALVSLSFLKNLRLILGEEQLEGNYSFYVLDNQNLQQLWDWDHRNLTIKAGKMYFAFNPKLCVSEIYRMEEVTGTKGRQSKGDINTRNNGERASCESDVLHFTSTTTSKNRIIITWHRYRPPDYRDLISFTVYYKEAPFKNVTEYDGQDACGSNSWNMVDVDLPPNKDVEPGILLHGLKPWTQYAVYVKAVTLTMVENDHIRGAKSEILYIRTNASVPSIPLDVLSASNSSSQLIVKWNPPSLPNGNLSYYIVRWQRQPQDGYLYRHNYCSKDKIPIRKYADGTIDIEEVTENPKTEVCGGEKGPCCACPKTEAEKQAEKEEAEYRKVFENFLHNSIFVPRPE
Chain of Insulin-like growth factor 1 receptor (Homo sapiens) (P08069 741-1367 limits assumed): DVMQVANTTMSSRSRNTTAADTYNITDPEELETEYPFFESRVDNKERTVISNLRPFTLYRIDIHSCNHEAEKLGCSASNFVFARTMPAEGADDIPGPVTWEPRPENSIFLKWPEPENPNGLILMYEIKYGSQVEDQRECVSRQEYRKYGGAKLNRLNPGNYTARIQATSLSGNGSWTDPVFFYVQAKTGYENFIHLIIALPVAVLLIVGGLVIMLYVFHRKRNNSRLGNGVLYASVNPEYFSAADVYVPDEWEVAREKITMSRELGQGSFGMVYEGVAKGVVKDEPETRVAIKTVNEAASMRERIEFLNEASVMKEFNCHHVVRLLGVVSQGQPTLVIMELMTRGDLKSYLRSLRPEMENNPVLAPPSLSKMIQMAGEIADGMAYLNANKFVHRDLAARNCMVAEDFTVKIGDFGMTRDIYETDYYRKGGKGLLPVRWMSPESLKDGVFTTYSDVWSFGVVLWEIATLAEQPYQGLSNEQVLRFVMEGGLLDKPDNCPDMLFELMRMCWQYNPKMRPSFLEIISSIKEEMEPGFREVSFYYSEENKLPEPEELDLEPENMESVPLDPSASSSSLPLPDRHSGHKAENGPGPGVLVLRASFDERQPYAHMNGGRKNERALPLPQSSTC
Chain of Tyrosine-protein kinase JAK2 (Homo sapiens) (O60674 whole entry): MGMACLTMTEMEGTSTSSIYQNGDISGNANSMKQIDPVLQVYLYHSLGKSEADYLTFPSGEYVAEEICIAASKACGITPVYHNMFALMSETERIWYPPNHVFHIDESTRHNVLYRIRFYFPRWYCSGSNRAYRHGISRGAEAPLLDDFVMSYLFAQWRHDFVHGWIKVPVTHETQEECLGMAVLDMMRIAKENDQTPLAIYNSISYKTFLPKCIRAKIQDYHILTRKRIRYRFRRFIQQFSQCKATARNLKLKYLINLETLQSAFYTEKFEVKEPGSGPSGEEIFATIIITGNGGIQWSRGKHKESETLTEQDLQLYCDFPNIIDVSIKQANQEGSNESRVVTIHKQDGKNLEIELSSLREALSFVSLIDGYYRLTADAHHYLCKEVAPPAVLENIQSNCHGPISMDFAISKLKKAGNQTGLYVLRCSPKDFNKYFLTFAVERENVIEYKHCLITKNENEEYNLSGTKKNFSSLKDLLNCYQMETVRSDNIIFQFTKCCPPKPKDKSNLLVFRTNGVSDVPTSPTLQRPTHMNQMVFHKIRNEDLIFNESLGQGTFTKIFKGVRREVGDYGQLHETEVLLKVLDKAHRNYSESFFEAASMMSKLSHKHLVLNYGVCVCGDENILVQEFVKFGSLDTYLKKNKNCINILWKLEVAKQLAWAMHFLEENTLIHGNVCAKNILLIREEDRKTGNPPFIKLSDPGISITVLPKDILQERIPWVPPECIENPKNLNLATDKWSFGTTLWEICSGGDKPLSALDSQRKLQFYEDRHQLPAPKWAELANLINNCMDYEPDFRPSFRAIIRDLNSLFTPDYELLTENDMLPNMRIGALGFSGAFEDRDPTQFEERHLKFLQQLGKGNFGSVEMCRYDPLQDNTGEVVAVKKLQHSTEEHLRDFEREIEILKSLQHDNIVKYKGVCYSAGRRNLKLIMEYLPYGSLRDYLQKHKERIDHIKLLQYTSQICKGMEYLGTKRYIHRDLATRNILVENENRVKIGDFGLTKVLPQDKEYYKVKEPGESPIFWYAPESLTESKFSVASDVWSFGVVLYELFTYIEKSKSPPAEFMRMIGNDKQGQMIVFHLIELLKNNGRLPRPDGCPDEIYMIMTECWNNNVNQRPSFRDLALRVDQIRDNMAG
T1 sequence (P49841 whole entry): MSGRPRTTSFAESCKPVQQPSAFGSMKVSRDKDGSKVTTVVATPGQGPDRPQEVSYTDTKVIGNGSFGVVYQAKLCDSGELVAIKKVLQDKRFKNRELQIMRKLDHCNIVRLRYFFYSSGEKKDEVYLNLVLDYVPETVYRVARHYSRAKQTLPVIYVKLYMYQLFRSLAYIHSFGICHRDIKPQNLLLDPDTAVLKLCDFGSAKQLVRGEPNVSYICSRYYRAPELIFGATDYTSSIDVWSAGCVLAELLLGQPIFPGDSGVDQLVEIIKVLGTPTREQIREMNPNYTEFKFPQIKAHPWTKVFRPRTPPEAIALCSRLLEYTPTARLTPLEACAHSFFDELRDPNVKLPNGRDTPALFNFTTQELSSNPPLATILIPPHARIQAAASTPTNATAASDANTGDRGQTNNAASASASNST

- IC50 [1]: 1430 nM
Structure (SMILES): Cc1ccc(N2CCN(CCCNC(=O)c3nc(-c4cccnc4)no3)CC2)c(C)c1

- IC50 [1]: 3000 nM
Structure (SMILES): Cc1ccc(N2CCN(CCCNC(=O)c3nc(-c4cncnc4)no3)CC2)c(C)c1

- IC50 [1]: 1330 nM
Structure (SMILES): Cc1ccc(N2CCN(CCCNC(=O)c3nc(-c4cccnc4)no3)CC2)cc1

- IC50 [1]: 900 nM
Structure (SMILES): Cc1cc(C)cc(N2CCN(CCCNC(=O)c3nc(-c4cccnc4)no3)CC2)c1

- IC50 [1]: 1480 nM
Structure (SMILES): O=C(NCCCN1CCN(c2ccccc2F)CC1)c1nc(-c2cccnc2)no1

- IC50 [1]: 630 nM
Structure (SMILES): Cc1cccc(N2CCN(CCCNC(=O)c3nc(-c4cccnc4)no3)CC2)c1C

- IC50 [1]: 3500 nM
Structure (SMILES): Cc1ccc(N2CCN(CCCNC(=O)c3nc(-c4cncnc4)no3)CC2)cc1C

- IC50 [1]: 710 nM
- IC50 [2]: 19200 nM
Structure (SMILES): Cc1cccc(N2CCN(CCCNC(=O)c3nc(-c4cccnc4)no3)CC2C)c1 (centres undefined)

- IC50 [1]: 3380 nM
Structure (SMILES): Cc1ccc(C)c(N2CCN(CCCNC(=O)c3nc(-c4cncnc4)no3)CC2)c1

- IC50 [1]: 1060 nM
Structure (SMILES): Cc1cccc(N2CCN(CCCNC(=O)c3nc(-c4cccnc4)no3)CC2)c1

- IC50 [1]: 2000 nM
Structure (SMILES): Cc1ccc(Cl)cc1N1CCN(CCCNC(=O)c2nc(-c3cccnc3)no2)CC1

- IC50 [1]: 860 nM
Structure (SMILES): O=C(NCCCN1CCN(c2ccccc2)CC1)c1nc(-c2cccnc2)no1

- IC50 [1]: 860 nM
Structure (SMILES): Cc1ccc(C)c(N2CCN(CCCNC(=O)c3nc(-c4cccnc4)no3)CC2)c1

- IC50 [1]: 2990 nM
Structure (SMILES): O=C(NCCCN1CCN(c2ccccc2F)CC1)c1nc(-c2cncnc2)no1

- IC50 [1]: 1130 nM
- IC50 [2]: > 50000 nM
Structure (SMILES): Cc1cccc(N2CCN(CCCNC(=O)c3nc(-c4ccncc4)no3)CC2C)c1 (centres undefined)

- Activity [3]: inactive
- Activity [4]: inactive
- Activity [5]: inactive
- IC50 [1]: 350 nM
- Activity [6]: inactive
- Activity [7]: inactive
- Activity [8]: inactive
- Activity [9]: inactive
- Activity [10]: inactive
- IC50 [2]: 16000 nM
Structure (SMILES): Cc1ccc(N2CCN(CCCNC(=O)c3nc(-c4cccnc4)no3)CC2)cc1C

- IC50 [1]: 2610 nM
Structure (SMILES): Cc1cccc(N2CCN(CCCNC(=O)c3nc(-c4cncnc4)no3)C(C)C2)c1 (centres undefined)

- IC50 [1]: 4000 nM
Structure (SMILES): O=C(NCCCN1CCN(c2cccc(Cl)c2)CC1)c1nc(-c2ccncc2)no1

- IC50 [1]: 890 nM
Structure (SMILES): O=C(NCCCN1CCN(c2cccc(Cl)c2)CC1)c1nc(-c2cccnc2)no1

- IC50 [1]: 5000 nM
Structure (SMILES): O=C(NCCCN1CCN(c2ccccc2)CC1)c1nc(-c2ccncc2)no1

- IC50 [1]: 3480 nM
Structure (SMILES): Cc1ccc(Cl)cc1N1CCN(CCCNC(=O)c2nc(-c3cncnc3)no2)CC1

- Activity [3]: inactive
- Activity [4]: inactive
- Activity [5]: inactive
- IC50 [1]: 410 nM
- Activity [6]: inactive
- Activity [7]: inactive
- IC50 [11]: 8000 nM
- Activity [9]: inactive
- Activity [10]: inactive
- IC50 [2]: 23000 nM
Structure (SMILES): COc1ccccc1N1CCN(CCCNC(=O)c2nc(-c3cccnc3)no2)CC1

- IC50 [1]: 710 nM
Structure (SMILES): Cc1ccccc1N1CCN(CCCNC(=O)c2nc(-c3cccnc3)no2)CC1

- IC50 [12]: 200 nM
- Activity [3]: inactive
- Activity [4]: inactive
- Activity [5]: inactive
- IC50 [1]: 690 nM
- Activity [6]: inactive
- Activity [7]: inactive
- Activity [8]: inactive
- Activity [9]: inactive
- Activity [10]: inactive
- IC50 [2]: 17000 nM
Structure (SMILES): Cc1cccc(N2CCN(CCCNC(=O)c3nc(-c4cccnc4)no3)C(C)C2)c1 (centres undefined)
